A word on the Kd: it is the free concentration of one partner at which half of the binding sites on the other are occupied at equilibrium, for simple one-to-one binding. The term IC50 denotes the concentration that gives 50% inhibition. Read a high IC50 as weaker potency.

Assay [1] has as its target T1, Histone deacetylase-like amidohydrolase (Alcaligenes sp. (strain DSM 11172) (Bordetella sp. (strain FB188)), UniProt Q70I53).
T1 sequence (Q70I53 whole entry): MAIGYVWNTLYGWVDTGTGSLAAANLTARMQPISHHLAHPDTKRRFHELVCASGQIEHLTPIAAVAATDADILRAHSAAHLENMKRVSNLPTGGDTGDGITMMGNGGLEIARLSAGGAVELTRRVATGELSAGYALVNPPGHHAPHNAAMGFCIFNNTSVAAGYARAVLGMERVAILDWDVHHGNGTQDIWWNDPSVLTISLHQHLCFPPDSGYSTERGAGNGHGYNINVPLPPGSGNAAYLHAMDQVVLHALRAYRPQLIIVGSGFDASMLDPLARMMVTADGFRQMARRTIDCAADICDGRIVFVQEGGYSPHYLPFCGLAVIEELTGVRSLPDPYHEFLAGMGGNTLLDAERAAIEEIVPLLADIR
Nature of the assay: Inhibition of Bordetella FB188 HDAH using Boc-L-Lys(acetyl)-MCA as substrate by fluorogenic enzymatic assay.

The target of the next assay is T2, Histone deacetylase 7 (Homo sapiens, UniProt Q8WUI4).
T2 sequence (Q8WUI4 whole entry): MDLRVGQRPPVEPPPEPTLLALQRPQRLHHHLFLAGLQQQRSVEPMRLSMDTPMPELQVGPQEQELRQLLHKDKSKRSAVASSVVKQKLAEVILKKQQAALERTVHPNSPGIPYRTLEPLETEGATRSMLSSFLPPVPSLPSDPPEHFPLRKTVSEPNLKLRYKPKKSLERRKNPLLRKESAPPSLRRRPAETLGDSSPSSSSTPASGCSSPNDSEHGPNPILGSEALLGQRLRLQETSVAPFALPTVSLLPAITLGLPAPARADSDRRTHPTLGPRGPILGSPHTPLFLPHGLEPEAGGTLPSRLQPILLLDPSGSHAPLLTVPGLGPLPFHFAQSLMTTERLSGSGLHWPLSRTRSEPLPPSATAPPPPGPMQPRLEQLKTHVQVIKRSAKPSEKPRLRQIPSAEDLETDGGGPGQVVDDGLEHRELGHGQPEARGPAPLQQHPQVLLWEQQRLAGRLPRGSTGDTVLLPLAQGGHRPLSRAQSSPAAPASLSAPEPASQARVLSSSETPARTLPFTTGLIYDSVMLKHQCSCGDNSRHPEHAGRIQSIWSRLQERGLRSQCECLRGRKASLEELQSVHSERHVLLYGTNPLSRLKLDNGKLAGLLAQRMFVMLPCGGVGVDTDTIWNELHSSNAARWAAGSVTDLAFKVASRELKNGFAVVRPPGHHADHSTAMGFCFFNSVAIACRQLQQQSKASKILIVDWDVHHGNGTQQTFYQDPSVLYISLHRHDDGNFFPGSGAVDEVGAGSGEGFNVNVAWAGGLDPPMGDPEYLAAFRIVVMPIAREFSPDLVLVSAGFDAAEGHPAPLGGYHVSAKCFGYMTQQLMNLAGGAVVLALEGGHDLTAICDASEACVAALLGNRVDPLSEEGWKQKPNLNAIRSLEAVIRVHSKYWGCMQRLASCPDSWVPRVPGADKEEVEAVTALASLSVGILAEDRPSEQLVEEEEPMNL
Description: Inhibition of recombinant human HDAC7 using Boc-L-Lys(trifluoroacetyl)-MCA as substrate by fluorogenic enzymatic assay.

Assay [2] deals with T3, Protein deacetylase HDAC6 (Homo sapiens, UniProt Q9UBN7).
T3 sequence (Q9UBN7 whole entry): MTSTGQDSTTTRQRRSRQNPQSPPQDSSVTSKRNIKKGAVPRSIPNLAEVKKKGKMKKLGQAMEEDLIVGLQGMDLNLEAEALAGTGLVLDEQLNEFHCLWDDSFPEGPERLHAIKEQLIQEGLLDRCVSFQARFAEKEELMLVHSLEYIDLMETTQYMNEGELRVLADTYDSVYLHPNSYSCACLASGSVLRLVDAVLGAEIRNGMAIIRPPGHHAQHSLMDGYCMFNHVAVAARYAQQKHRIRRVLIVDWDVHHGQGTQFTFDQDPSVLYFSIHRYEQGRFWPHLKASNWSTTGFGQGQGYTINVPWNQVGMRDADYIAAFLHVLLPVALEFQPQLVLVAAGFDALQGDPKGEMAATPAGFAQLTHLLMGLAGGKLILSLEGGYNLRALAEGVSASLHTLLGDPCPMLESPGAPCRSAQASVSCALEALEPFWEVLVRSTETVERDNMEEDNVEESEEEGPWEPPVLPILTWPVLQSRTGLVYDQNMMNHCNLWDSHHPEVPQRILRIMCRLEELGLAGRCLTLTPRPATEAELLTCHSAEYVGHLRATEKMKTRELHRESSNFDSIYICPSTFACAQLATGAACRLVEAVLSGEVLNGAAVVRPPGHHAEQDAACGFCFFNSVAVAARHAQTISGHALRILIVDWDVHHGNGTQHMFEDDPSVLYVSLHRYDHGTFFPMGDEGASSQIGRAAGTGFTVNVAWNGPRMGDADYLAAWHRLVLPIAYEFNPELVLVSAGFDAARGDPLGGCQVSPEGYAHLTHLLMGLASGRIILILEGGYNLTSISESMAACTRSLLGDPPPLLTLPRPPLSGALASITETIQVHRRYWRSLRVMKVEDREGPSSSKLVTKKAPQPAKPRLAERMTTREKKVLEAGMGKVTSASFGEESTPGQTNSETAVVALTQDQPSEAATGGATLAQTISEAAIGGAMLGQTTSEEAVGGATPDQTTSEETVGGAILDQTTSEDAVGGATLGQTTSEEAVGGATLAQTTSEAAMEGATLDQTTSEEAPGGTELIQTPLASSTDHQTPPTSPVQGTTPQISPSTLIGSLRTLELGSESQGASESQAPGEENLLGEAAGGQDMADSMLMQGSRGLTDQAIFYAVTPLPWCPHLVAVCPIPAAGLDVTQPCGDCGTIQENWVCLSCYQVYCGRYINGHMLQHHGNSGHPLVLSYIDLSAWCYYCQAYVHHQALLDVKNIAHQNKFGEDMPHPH
Description: Inhibition of recombinant human HDAC6 using Boc-L-Lys(acetyl)-MCA as substrate by fluorogenic enzymatic assay.

The target in the next assay is T4, Histone deacetylase 8 (Homo sapiens, UniProt Q9BY41).
T4 sequence (Q9BY41 whole entry): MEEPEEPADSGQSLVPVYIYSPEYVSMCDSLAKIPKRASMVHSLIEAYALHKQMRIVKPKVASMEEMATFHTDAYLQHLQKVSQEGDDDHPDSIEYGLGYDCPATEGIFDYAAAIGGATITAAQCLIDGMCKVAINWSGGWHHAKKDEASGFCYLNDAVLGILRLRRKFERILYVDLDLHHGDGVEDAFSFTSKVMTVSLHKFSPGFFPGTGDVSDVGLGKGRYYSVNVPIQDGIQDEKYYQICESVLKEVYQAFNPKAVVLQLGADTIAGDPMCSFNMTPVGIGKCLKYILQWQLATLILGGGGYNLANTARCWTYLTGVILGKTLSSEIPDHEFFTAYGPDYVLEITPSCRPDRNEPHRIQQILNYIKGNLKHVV
Description: Inhibition of recombinant human HDAC8 using Boc-L-Lys(trifluoroacetyl)-MCA as substrate by fluorogenic enzymatic assay.

Another assay has as its target Histone deacetylase 1 (Homo sapiens, UniProt Q13547). Nature of the assay: Inhibition of recombinant human HDAC1 using Boc-L-Lys(acetyl)-MCA as substrate by fluorogenic enzymatic assay.
Assay [3] concerns the target Histone deacetylase. Nature of the assay: Inhibition of HDAC in human K562 cells using Boc-L-Lys(trifluoroacetyl)-MCA as substrate by fluorogenic cellular assay. The format is cell-based. An outline of the steps: (§1)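 K562 cells were grown in RPMI with 10% FCS, L-glutamine and gentamycin, then pelleted. Lysis in 50 mM Tris–HCl pH 8.5, 1 M NaCl, 1 mM MgCl₂, Triton X-100 (up to 5× pellet volume), 2 h at 37 °C. The diluted lysate replaces recombinant enzyme in the two-step fluorogenic trypsin-coupled assay with substrate at 20 µM final. Read-out is AMC fluorescence (ex 390, em 460 nm), giving IC50.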

For assay [4], the target named is Histone deacetylase. Nature of the assay: Inhibition of HDAC in human K562 cells using Boc-L-Lys(acetyl)-MCA as substrate by fluorogenic cellular assay. The assay is classed as cell-based. The method, boiled down: as §1

Chain of Histone deacetylase 1 (Q13547 whole entry): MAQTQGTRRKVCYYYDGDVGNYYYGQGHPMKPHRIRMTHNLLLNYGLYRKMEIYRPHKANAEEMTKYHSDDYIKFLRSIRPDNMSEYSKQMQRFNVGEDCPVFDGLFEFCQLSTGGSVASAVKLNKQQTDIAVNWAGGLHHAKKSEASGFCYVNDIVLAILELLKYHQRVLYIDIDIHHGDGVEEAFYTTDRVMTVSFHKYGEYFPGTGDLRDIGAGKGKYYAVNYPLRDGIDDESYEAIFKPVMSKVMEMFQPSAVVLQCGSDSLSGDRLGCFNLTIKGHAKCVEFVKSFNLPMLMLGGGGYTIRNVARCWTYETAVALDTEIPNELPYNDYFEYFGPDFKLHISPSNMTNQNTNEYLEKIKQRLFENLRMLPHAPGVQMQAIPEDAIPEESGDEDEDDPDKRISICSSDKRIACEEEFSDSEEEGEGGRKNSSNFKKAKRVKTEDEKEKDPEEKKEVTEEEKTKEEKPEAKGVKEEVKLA

`O=C(NO)C(F)(F)C(F)(F)C(F)(F)C(F)(F)C(F)(F)C(F)(F)C(=O)Nc1cc2ccccc2c2ccccc12`: the Kd in assay [1] is 0.29 µM; at Histone deacetylase 7, 11 µM; in assay [2], 10 µM; at Histone deacetylase 8, 5.3 µM; at Histone deacetylase 1, 18 µM.
On to `O=C(Nc1ccccc1)C(F)(F)C(F)(F)C(F)(F)C(F)(F)C(F)(F)C(F)(F)C(=O)Nc1ccccc1`, for which the Kd is 27 µM in assay [1]; over 100 µM at Histone deacetylase 7; over 100 µM in assay [2]; over 100 µM at Histone deacetylase 8; over 100 µM at Histone deacetylase 1.
On to `O=C(NO)C(F)(F)C(F)(F)C(F)(F)C(F)(F)C(F)(F)C(F)(F)C(=O)Nc1ccc(I)cc1`, for which the equilibrium dissociation constant (Kd) in assay [1] came out at 0.39 µM; at Histone deacetylase 7 it was 4.1 µM; in assay [2] it was 4.2 µM; at Histone deacetylase 8, 36 µM; at Histone deacetylase 1 it was 14 µM. Also, the IC50 on Histone deacetylase [3] and against Histone deacetylase [4] was over 50 µM in each case.
With `O=C(NO)C(F)(F)C(F)(F)C(F)(F)C(F)(F)C(F)(F)C(F)(F)C(=O)Nc1ccc2ccc3cccc4ccc1c2c34`, the Kd turned out to be 0.6 µM in assay [1]; 75 µM on Histone deacetylase 7; 17 µM in assay [2]; 47 µM at Histone deacetylase 8; 22 µM at Histone deacetylase 1.
Turning to `O=C(NO)C(F)(F)C(F)(F)C(F)(F)C(F)(F)C(F)(F)C(F)(F)C(=O)Nc1cccc(-c2ccccc2)c1`, the equilibrium dissociation constant (Kd) is 0.45 µM in assay [1]; 14 µM on Histone deacetylase 7; 15 µM in assay [2]; 60 µM at Histone deacetylase 8; 30 µM at Histone deacetylase 1.
With `O=C(NO)C(F)(F)C(F)(F)C(F)(F)C(F)(F)C(F)(F)C(F)(F)C(=O)Nc1cccc2cc3ccccc3cc12`, the Kd in assay [1] was found to be 0.74 µM; at Histone deacetylase 7, 13 µM; in assay [2] it was 5.9 µM; at Histone deacetylase 8, 1.4 µM; at Histone deacetylase 1 it was 14 µM. For the same compound, the concentration for half-maximal inhibition (IC50) on Histone deacetylase [3] and on Histone deacetylase [4] was over 50 µM throughout.
Consider `O=C(NO)C(F)(F)C(F)(F)C(F)(F)C(F)(F)C(F)(F)C(F)(F)C(=O)Nc1cccc2ccccc12`, for which the dissociation constant (Kd) in assay [1] amounted to 0.37 µM; at Histone deacetylase 7, 20 µM; in assay [2], 32 µM; at Histone deacetylase 8, 19 µM; on Histone deacetylase 1 it was 29 µM.
Turning to `O=C(NO)C(F)(F)C(F)(F)C(F)(F)C(F)(F)C(F)(F)C(F)(F)C(=O)Nc1ccc2ccccc2c1`, the equilibrium dissociation constant (Kd) in assay [1] came out at 0.16 µM; on Histone deacetylase 7, 11 µM; in assay [2], 6.8 µM; at Histone deacetylase 8 it was 49 µM; at Histone deacetylase 1 it was 12 µM. Moreover, the values for the 50% inhibitory concentration (IC50) against Histone deacetylase [3] and at Histone deacetylase [4] were 45 µM and over 50 µM, respectively.
Turning to `Cc1ccc(NC(=O)C(F)(F)C(F)(F)C(F)(F)C(F)(F)C(F)(F)C(F)(F)C(=O)NO)cc1`, the dissociation constant Kd in assay [1] was 0.27 µM; on Histone deacetylase 7 it was 52 µM; in assay [2] it was over 100 µM; on Histone deacetylase 8 it was 34 µM; on Histone deacetylase 1 it was 14 µM.
With `O=C(NO)C(F)(F)C(F)(F)C(F)(F)C(F)(F)C(F)(F)C(F)(F)C(=O)Nc1ccc(-c2cnnn2-c2ccccc2)cc1`, the dissociation constant Kd is 4.5 µM in assay [1]; 12 µM on Histone deacetylase 7; 47 µM in assay [2]; over 100 µM at Histone deacetylase 8; 66 µM at Histone deacetylase 1.
`O=C(NO)C(F)(F)C(F)(F)C(F)(F)C(F)(F)C(F)(F)C(F)(F)C(=O)Nc1ccc(Cl)cc1`: the Kd in assay [1] worked out at 0.21 µM; on Histone deacetylase 7 it was 19 µM; in assay [2], 23 µM; at Histone deacetylase 8 it was 35 µM; on Histone deacetylase 1, 12 µM.
In the case of `O=C(NO)C(F)(F)C(F)(F)C(F)(F)C(F)(F)C(F)(F)C(F)(F)C(=O)Nc1ccc(-c2ccccc2)cc1`, the Kd in assay [1] turned out to be 8.8 µM; at Histone deacetylase 7, 14 µM; in assay [2], 49 µM; on Histone deacetylase 8, 57 µM; on Histone deacetylase 1, 31 µM.
On to `N#Cc1ccc(NC(=O)C(F)(F)C(F)(F)C(F)(F)C(F)(F)C(F)(F)C(F)(F)C(=O)NO)cc1`, for which the Kd in assay [1] is 0.23 µM; at Histone deacetylase 7, 32 µM; in assay [2], 71 µM; at Histone deacetylase 8 it was 35 µM; on Histone deacetylase 1, 18 µM.
Consider `O=C(NO)C(F)(F)C(F)(F)C(F)(F)C(F)(F)C(F)(F)C(F)(F)C(=O)Nc1ccc2cc3ccccc3cc2c1`, for which the dissociation constant (Kd) in assay [1] came to 9.1 µM; at Histone deacetylase 7, 38 µM; in assay [2] it was 11 µM; on Histone deacetylase 8, 60 µM; on Histone deacetylase 1, 65 µM.
Consider `O=C(NO)C(F)(F)C(F)(F)C(F)(F)C(F)(F)C(F)(F)C(F)(F)C(=O)Nc1ccc(-c2cn(-c3ccccc3)nn2)cc1`, for which the Kd in assay [1] was 7 µM; on Histone deacetylase 7, 30 µM; in assay [2], 8.2 µM; on Histone deacetylase 8, over 100 µM; at Histone deacetylase 1 it was over 100 µM.

Values taken from ChEMBL document CHEMBL1932952, “Synthesis and biochemical analysis of 2,2,3,3,4,4,5,5,6,6,7,7-dodecafluoro-N-hydroxy-octanediamides as inhibitors of human histone deacetylases” (Bioorg Med Chem, 2012).
